pIC50: −log10 of the molar value.
Assays:
[1] = test system: Plasmodium falciparum; assay: Antimalarial activity against Plasmodium falciparum K1; format: functional, organism-based
Summary of the method: (§1)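 Parasites kept in continuous culture in human erythrocytes (2–5%) in RPMI 1640 with 25 mM HEPES, 32 mM NaHCO3 and 10% human serum, gassed 3% O2/4% CO2/93% N2. 48 h assay: 1% initial parasitemia, 5% hematocrit, ethanol stocks (final <1% ethanol); [3H]hypoxanthine added after 24 h at 37 °C, counted after further 24 h. IC50 by probit interpolation; triplicate.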

[2] = test system: Plasmodium falciparum; assay: Antimalarial activity against Plasmodium falciparum HB3; format: functional, organism-based; summary of the method: as §1

Compound	pIC50 [1]	pIC50 [2]
C[C@@H]1CCC2[C@@H](C)[C@@H](OCc3ccc(CN4CCCC4)cc3)OC3O[C@@]4(C)CC[C@@H]1[C@]32OO4 (stereo partly specified)	8.64	8.64
C[C@@H]1CCC2[C@@H](C)[C@@H](OCc3ccc(CO)cc3)OC3O[C@@]4(C)CC[C@@H]1[C@]32OO4 (stereo partly specified)	8.36	8.38
CCNCCO[C@H]1OC2O[C@@]3(C)CC[C@H]4[C@H](C)CCC([C@H]1C)[C@@]24OO3 (stereo partly specified)	8.39	8.39
CNCCO[C@H]1OC2O[C@@]3(C)CC[C@H]4[C@H](C)CCC([C@H]1C)[C@@]24OO3 (stereo partly specified)	8.62	8.57
C[C@@H]1CCC2[C@@H](C)[C@@H](OCc3ccc(CN4CCOCC4)cc3)OC3O[C@@]4(C)CC[C@@H]1[C@]32OO4 (stereo partly specified)	7.46	7.30
CCN(CC)Cc1ccc(CO[C@H]2OC3O[C@@]4(C)CC[C@H]5[C@H](C)CCC([C@H]2C)[C@@]35OO4)cc1 (stereo partly specified)	8.85	8.51
C[C@@H]1CCC2[C@@H](C)[C@@H](OCc3ccc(CN4CCCCC4)cc3)OC3O[C@@]4(C)CC[C@@H]1[C@]32OO4 (stereo partly specified)	8.01	7.91
C[C@@H]1CC[C@H]2[C@@H](C)C(=O)O[C@@H]3O[C@@]4(C)CC[C@@H]1[C@]32OO4 [ARTEMISININ]	8.19	8.14

From ChEMBL document CHEMBL1129389, “Mechanism-based design of parasite-targeted artemisinin derivatives: synthesis and antimalarial activity of benzylamino and alkylamino ether analogues of artemisinin” (J Med Chem, 1996)
